# Measurements reported in ChEMBL document CHEMBL4007505 (J Med Chem, 2017).
# The source made the active and inactive calls.
# Key:
# [1] = target: T1, Adenosine receptor A3 (Homo sapiens, UniProt P0DMS8); assay: Displacement of [125I]N6-(4-amino-3-iodobenzyl)adenosine-5'-N-methyluronamide from human A3AR expressed in HEK293T cells pre-incubated for 10 mins before radioligand addition and measured 90 mins after radioligand addition by micro beta scintillation counting analysis relative to control; type: cell-based, HEK-293T
# T1 sequence (P0DMS8 whole entry): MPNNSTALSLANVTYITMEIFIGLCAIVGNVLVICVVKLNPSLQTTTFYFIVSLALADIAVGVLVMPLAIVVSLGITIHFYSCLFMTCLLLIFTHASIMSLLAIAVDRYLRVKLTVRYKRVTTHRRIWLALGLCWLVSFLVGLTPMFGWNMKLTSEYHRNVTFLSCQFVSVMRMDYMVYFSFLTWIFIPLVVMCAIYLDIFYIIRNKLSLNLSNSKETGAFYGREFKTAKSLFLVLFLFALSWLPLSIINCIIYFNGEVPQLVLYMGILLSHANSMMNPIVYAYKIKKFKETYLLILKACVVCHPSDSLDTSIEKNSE
# [2] = target: Sodium-dependent serotonin transporter (Homo sapiens, UniProt P31645); assay: Inhibition of [125I]RTI-55 binding to recombinant human SERT expressed in HEK293 cell membranes preincubated for 10 mins followed by radioligand addition measured after 90 mins by micro beta scintillation counting analysis
# [3] = target: T2, Sodium-dependent dopamine transporter (Homo sapiens, UniProt Q01959); assay: Enhancing of [3H]WIN35,428 binding to recombinant human DAT expressed in HEK293 cell membranes at 10 uM pre-incubated for 10 mins before radioligand addition and measured 90 mins after radioligand addition by micro beta scintillation counting analysis relative to control
# [4] = target: T3, Adenosine receptor A3 (Mus musculus) (UniProt Q61618); assay: Displacement of [125I]N6-(4-amino-3-iodobenzyl)adenosine-5'-N-methyluronamide from mouse A3AR expressed in HEK293T cells at 10 uM pre-incubated for 10 mins before radioligand addition and measured 90 mins after radioligand addition by micro beta scintillation counting analysis relative to control; type: cell-based
# T3 sequence (whole entry): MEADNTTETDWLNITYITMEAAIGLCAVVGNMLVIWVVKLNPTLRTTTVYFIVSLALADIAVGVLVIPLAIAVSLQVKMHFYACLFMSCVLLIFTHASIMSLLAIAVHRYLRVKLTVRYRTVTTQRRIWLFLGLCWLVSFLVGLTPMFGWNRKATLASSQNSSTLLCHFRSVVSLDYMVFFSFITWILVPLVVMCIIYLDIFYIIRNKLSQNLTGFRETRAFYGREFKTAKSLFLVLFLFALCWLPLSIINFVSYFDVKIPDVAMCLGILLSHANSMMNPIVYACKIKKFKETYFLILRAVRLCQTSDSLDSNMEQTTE
# [5] = target: T2, Sodium-dependent dopamine transporter; assay: Enhancing of [3H]mazindol binding to recombinant human DAT expressed in HEK293 cell membranes preincubated for 10 mins followed by radioligand addition measured after 90 mins by micro beta scintillation counting analysis; settings: hek293
# In short: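 Membranes of HEK-293 cells stably expressing hDAT, hNET or hSERT. […] Compound preincubated 10 min at room temperature, then [125I]23 (40-80 pM final) or [3H]26 (1-3 nM for DAT and NET, 10-13 nM for SERT) added. Incubated 90 min at room temperature in the dark, then filtered. EC50 or Ki; mean ± SEM.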
# [6] = target: T2, Sodium-dependent dopamine transporter; assay: Inhibition of [3H]mazindol binding to recombinant human DAT expressed in HEK293 cell membranes preincubated for 10 mins followed by radioligand addition measured after 90 mins by micro beta scintillation counting analysis
# [7] = target: T4, Sodium-dependent noradrenaline transporter (Homo sapiens, UniProt P23975); assay: Enhancing of [3H]mazindol binding to recombinant human NET expressed in HEK293 cell membranes preincubated for 10 mins followed by radioligand addition measured after 90 mins by micro beta scintillation counting analysis
# [8] = target: T2, Sodium-dependent dopamine transporter; assay: Enhancing of [3H]WIN35,428 binding to recombinant human DAT expressed in HEK293 cell membranes pre-incubated for 10 mins before radioligand addition and measured 90 mins after radioligand addition by micro beta scintillation counting analysis relative to control
# [9] = target: Alpha-2B adrenergic receptor (Homo sapiens, UniProt P18089); assay: Displacement of [3H]Rauwolscine from human adrenergic alpha2B receptor
# [10] = target: T5, Alpha-1A adrenergic receptor (Homo sapiens, UniProt P35348); assay: Displacement of [3H]Prazosin from human adrenergic alpha1A receptor
# T5 sequence (P35348 whole entry): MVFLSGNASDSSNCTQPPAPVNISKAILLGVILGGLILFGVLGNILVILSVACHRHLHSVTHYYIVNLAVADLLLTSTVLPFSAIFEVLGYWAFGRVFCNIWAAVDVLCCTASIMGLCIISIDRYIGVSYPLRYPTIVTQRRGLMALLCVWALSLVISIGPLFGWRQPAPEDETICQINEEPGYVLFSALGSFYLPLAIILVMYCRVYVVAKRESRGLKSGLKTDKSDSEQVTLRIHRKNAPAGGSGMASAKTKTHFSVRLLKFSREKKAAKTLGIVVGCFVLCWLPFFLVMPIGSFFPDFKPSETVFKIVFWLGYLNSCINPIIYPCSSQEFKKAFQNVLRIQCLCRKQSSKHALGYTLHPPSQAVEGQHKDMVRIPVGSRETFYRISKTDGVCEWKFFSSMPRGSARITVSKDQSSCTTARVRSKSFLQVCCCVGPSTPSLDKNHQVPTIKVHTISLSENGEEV
# [11] = target: T6, Alpha-2C adrenergic receptor (Homo sapiens, UniProt P18825); assay: Displacement of [3H]Rauwolscine from human adrenergic alpha2C receptor
# T6 sequence (P18825 whole entry): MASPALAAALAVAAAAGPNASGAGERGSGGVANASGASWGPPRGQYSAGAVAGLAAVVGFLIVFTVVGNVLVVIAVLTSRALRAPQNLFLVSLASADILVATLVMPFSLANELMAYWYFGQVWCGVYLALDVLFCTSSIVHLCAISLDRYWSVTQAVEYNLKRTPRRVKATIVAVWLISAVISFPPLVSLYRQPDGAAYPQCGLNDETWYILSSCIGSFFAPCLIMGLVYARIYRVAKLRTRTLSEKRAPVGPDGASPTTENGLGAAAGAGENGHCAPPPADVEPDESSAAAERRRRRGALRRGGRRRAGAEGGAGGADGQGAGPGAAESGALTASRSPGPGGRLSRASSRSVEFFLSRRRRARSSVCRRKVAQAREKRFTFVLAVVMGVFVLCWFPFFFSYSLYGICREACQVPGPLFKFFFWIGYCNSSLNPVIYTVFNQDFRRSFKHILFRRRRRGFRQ
# [12] = target: T2, Sodium-dependent dopamine transporter; assay: Inhibition of [3H]WIN35,428 binding to recombinant human DAT expressed in HEK293 cell membranes at 10 uM pre-incubated for 10 mins before radioligand addition and measured 90 mins after radioligand addition by micro beta scintillation counting analysis relative to control
# [13] = target: T4, Sodium-dependent noradrenaline transporter; assay: Inhibition of [3H]nisoxetine binding to recombinant human NET expressed in HEK293 cell membranes preincubated for 10 mins followed by radioligand addition measured after 90 mins by micro beta scintillation counting analysis
# [14] = target: T7, Alpha-1B adrenergic receptor (Homo sapiens, UniProt P35368); assay: Displacement of [3H]Prazosin from human adrenergic alpha1B receptor
# T7 sequence (P35368 whole entry): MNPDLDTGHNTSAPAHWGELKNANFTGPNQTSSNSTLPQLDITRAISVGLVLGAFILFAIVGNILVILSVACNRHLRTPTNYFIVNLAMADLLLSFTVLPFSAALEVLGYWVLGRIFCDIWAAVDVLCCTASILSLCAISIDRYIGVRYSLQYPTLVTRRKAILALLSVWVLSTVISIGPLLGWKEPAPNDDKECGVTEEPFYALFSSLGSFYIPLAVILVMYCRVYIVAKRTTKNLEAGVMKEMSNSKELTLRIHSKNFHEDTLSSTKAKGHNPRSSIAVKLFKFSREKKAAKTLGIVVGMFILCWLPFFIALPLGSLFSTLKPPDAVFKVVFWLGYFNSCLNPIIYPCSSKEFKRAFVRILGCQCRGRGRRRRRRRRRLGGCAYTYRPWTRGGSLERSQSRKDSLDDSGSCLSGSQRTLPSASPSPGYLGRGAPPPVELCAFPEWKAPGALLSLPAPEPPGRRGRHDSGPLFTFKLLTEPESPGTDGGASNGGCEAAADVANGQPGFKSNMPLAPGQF
# [15] = target: T8, Adenosine receptor A3 (Mus musculus, UniProt Q61618); assay: Displacement of [125I]N6-(4-amino-3-iodobenzyl)adenosine-5'-N-methyluronamide from mouse A3AR expressed in HEK293T cells pre-incubated for 10 mins before radioligand addition and measured 90 mins after radioligand addition by micro beta scintillation counting analysis relative to control; type: cell-based
# T8 sequence (Q61618 whole entry): T3 sequence (whole entry)
# [16] = tested on: Mus musculus; assay: Antiallodynic activity in mouse chronic constriction injury model of neuropathic pain assessed as time duration of action for increasing in paw withdrawal threshold at 3 umol/kg, po administered on day 7 post injury; type: functional
# [17] = target: T9, Alpha-1D adrenergic receptor (Homo sapiens, UniProt P25100); assay: Displacement of [3H]Prazosin from human adrenergic alpha1D receptor
# T9 sequence (P25100 whole entry): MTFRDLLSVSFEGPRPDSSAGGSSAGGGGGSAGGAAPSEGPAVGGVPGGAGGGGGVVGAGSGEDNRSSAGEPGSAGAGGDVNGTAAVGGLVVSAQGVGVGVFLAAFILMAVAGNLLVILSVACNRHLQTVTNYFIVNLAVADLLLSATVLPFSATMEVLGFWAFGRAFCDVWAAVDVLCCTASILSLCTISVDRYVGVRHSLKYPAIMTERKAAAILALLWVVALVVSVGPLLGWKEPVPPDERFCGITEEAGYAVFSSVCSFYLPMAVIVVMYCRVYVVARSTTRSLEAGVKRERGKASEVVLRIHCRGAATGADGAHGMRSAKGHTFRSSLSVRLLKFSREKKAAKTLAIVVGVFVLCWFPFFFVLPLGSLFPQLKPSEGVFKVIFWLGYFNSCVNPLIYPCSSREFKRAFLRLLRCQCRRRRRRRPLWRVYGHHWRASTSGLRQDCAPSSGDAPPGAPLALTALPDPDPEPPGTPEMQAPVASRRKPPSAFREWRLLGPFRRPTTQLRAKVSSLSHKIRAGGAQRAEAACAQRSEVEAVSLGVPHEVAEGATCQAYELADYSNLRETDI
# [18] = target: Alpha-2A adrenergic receptor (Homo sapiens, UniProt P08913); assay: Displacement of [3H]Rauwolscine from human adrenergic alpha2A receptor
# [19] = target: Sigma intracellular receptor 2 (Rattus norvegicus, UniProt Q5U3Y7); assay: Displacement of [3H]DTG from rat sigma 2 receptor
# Sigma intracellular receptor 2, sequence (Q5U3Y7 whole entry): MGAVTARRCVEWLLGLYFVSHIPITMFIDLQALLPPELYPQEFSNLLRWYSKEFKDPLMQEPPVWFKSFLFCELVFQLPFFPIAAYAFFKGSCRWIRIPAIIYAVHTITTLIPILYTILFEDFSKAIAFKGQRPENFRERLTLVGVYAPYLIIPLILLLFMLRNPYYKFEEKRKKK
# T2 sequence (Q01959 whole entry): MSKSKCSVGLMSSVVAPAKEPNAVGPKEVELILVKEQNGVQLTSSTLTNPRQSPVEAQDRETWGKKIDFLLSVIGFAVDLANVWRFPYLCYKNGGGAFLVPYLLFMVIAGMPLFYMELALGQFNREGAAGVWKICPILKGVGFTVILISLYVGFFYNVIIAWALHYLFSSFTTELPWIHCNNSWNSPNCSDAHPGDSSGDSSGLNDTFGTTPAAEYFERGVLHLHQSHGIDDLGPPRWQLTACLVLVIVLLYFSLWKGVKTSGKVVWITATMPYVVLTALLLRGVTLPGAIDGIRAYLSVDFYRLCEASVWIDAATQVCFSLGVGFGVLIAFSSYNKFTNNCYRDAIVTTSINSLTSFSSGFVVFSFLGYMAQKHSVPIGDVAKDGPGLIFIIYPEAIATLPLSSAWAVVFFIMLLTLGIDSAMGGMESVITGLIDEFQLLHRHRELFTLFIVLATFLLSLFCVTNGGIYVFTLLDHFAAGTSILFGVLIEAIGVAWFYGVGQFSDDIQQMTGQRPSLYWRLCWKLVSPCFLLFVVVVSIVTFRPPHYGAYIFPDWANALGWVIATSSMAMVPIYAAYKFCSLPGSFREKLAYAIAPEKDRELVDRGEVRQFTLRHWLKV
# T4 sequence (P23975 whole entry): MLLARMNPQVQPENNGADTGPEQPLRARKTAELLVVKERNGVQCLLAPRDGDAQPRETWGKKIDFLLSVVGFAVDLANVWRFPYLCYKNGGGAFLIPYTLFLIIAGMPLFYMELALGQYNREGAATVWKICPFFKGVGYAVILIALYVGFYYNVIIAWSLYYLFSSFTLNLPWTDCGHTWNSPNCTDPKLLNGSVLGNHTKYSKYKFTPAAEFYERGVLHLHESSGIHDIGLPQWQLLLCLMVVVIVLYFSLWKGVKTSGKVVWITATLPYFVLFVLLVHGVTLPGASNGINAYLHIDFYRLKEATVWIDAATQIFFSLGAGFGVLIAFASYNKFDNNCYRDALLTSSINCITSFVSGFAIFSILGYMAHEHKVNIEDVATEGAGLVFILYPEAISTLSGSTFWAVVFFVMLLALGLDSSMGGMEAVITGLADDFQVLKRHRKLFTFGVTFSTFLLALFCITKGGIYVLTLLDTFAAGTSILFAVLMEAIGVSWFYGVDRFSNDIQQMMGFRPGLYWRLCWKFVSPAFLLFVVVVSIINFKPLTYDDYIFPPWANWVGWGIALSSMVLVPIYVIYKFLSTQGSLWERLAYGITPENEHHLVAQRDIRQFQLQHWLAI
# Alpha-2B adrenergic receptor, sequence (P18089 whole entry): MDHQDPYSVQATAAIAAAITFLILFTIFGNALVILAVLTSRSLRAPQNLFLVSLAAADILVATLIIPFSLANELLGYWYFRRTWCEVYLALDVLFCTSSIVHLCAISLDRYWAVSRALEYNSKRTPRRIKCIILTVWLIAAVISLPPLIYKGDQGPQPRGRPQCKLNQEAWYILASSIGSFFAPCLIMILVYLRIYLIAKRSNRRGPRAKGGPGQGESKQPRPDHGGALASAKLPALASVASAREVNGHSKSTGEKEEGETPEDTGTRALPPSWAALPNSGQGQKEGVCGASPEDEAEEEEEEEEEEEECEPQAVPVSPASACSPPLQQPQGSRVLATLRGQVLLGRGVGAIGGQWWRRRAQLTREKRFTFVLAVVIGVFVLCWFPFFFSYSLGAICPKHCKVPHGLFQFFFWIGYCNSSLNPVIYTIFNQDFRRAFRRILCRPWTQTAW
# Sodium-dependent serotonin transporter, sequence (P31645 whole entry): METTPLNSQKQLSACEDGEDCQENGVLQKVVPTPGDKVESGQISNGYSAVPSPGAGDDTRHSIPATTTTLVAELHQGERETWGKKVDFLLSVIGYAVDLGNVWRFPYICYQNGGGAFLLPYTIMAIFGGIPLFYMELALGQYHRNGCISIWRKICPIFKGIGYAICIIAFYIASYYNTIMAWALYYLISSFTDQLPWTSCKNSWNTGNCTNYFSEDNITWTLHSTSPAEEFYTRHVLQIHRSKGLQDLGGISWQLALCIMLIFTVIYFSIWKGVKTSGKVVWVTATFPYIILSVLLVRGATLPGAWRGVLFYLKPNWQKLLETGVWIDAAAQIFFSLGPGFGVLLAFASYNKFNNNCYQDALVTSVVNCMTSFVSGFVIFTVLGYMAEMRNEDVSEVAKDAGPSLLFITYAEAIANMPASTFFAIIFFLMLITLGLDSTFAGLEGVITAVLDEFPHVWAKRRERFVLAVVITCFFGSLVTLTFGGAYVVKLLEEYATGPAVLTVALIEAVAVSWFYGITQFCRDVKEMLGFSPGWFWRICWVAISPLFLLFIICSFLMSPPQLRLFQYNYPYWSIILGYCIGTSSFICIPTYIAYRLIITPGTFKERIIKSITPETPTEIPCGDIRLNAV
# Alpha-2A adrenergic receptor, sequence (P08913 whole entry): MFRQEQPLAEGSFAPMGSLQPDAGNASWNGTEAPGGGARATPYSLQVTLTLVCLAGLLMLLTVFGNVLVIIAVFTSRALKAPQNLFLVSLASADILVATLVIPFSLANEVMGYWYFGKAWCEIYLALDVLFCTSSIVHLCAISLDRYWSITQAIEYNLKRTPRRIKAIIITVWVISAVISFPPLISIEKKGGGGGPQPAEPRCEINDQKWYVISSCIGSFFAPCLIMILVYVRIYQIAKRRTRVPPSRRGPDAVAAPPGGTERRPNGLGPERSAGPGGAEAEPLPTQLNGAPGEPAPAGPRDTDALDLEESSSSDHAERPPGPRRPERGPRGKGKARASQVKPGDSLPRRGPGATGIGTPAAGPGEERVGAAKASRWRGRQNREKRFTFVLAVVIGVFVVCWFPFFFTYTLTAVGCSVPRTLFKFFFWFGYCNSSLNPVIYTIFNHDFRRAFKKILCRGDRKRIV
smiles,measurement,setting,value
CNc1nc(C#Cc2ccc(Cl)s2)nc2c1ncn2[C@H]1[C@H](O)[C@H](O)[C@]2(C(=O)OCc3ccccc3)C[C@H]12,Ki,[1],0.00731 µM
same,Ki,[2],5.6 µM
same,Activity,[3],inactive
same,inhibition,[4],48%
COC(=O)[C@H]1[C@@H](c2ccc([125I])cc2)CC2CC[C@H]1N2C,EC50,[5],Not Active
same,Ki,[6],0.011 µM
same,EC50,[7],Not Active
CCCNc1nc(C#Cc2ccc(Cl)s2)nc2c1ncn2[C@@H]1O[C@H](C(=O)NC)[C@@H](O)[C@H]1O,Ki,[1],0.00625 µM
same,EC50,[8],> 1 µM
same,Ki,[9],5 to 10 µM
same,Ki,[10],> 10 µM
same,Ki,[11],> 10 µM
same,inhibition,[12],inactive
same,Ki,[13],3.1 µM
same,Ki,[14],> 10 µM
same,Ki,[15],0.597 µM
same,Time,[16],>6 h
same,Ki,[17],> 10 µM
same,Ki,[18],5 to 10 µM
same,Activity,[3],84%
CNc1nc(C#Cc2ccc(Cl)s2)nc2c1ncn2[C@H]1[C@H](O)[C@H](O)[C@]2(C(=O)OCCc3ccccc3)C[C@H]12,Ki,[1],0.262 µM
same,Ki,[19],5.9 µM
same,Activity,[3],inactive
same,inhibition,[4],3%
